Shown are actives, neighbours in structure and some others; about 3.9% of the full set was active somewhere.
TAAR1 ag = human TAAR1 agonism; CHO RD-HGA16 TAAR1, Fluo-8 calcium fluorescence; vehicle wells 0%, saturating PEA agonist 100%; activation, % at 3 µM; 0.99% of 360,000 active;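 active means activation above the mean activation of all test compounds in the run plus 3 SD, cut at about 38% in these data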
Target sequence (Q96RJ0 whole entry, looked up): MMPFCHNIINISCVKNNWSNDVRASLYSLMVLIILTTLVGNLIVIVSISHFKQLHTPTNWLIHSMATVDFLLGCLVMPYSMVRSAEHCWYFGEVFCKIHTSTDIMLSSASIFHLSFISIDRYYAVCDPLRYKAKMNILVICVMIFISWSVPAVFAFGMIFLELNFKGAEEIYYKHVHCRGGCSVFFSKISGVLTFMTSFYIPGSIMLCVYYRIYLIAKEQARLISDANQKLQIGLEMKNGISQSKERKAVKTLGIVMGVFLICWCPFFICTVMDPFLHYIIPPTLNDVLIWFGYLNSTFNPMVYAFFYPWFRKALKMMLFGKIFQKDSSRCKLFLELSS
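Assay system: CHO-derived RD-HGA16 cells with stable Gα16 and human TAAR1; timing: 17-24 h seeding, 75 min 37 °C dye, 30 min RT; read-out: % activation from peak over basal fluorescence ratio, DMSO-to-PEA scaled; measured by: kinetic Fluo-8 calcium fluorescence; benchmarks: low control DMSO, high control PEA (EC100); doses: 3 µM single concentration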
CHRM1 antagonist = blocks human M1 muscarinic receptor | P11229 | CHO-K1 hM1, Fluo-8 calcium fluorescence, ACh EC80 antagonist | inhibition, % at 3 µM | 1.3% of 360,000 active | AID 588852;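 active means percent inhibition above its own plate's cutoff, namely the mean of that plate's compound wells plus 3 SD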;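 further: peak over basal fluorescence ratio during 140 s after agonist addition; 0% = ACh EC80 plus DMSO and 100% = DMSO alone without agonist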
HTR2A ag = activates the mouse 5-HT2A serotonin receptor. P35363. CHO-K1 mHTR2A beta-arrestin complementation, luminescence; percent of 30 µM serotonin response. activation, % at 7.6 µM. 0.66% of 360,000 active;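 active means activation above a run cutoff, the mean activation of all tested compounds plus 3 SD, cut at about 14% in these data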;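 further: 0% = plate median of compound wells and 100% = 30 µM serotonin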
M1 ag = agonists of human M1 muscarinic receptor | P11229 | CHO-K1 hM1, Fluo-8 calcium fluorescence, agonist mode; 0% DMSO, 100% acetylcholine EC100 | activation, % at 3 µM | 0.33% of 360,000 active;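 active means activation above the run's mean compound activation plus 3 SD, cut at about 16% in these data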;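 further: peak over basal fluorescence ratio within a 140 s kinetic read after compound addition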
TAAR1 antagonist = antagonists of human TAAR1. CHO RD-HGA16 TAAR1, Fluo-8 calcium fluorescence, antagonist. Q96RJ0. inhibition, % at 3 µM. 1.5% of 360,000 active;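 active means inhibition above a per-plate cutoff, the mean inhibition of test compounds on that plate plus 3 SD, cut at about 49% in these data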;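 further: 0% = DMSO plus EC80 beta-PEA response and 100% = DMSO alone without agonist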
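test system = CHO RD-HGA16 cells bearing hTAAR1 | replication = singlicate | controls = DMSO-only wells and EC80 β-PEA-stimulated wells | reagent = EC80 β-phenethylamine stimulus | read-out basis = percent inhibition of PEA-evoked calcium signal, max/basal emission ratio | schedule = seeding 17-24 h prior, 75-min 37 °C, 30-min RT dye loading | signal = kinetic Fluo-8 calcium fluorescence measurement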
CHRM1 PAM = human CHRM1 positive allosteric modulation | P11229 | CHO-K1 hM1, Fluo-8 calcium fluorescence, ACh EC20; 0% = ACh EC20, 100% = maximal ACh | activation, % at 3 µM | 0.088% of 360,000 active | AID 588819; in the data active means activation above about 19%, passing the limit was not always enough
Numbers without * were called inactive; . = no result shown.

SMILES	TAAR1 ag	CHRM1 antagonist	HTR2A ag	M1 ag	TAAR1 antagonist	CHRM1 PAM
COC(=O)c1ccc(Cn2c(C)c(C(=O)Nc3cccc(Oc4ccccc4)c3)sc2=O)o1	11	-2	-5	6	49*	-1
O=C(c1cc(-c2ccncc2)nc2ccc(Br)cc12)N1CCN(Cc2ccc3c(c2)OCO3)CC1	15	43*	-1	-4	62*	-15
O=C(NCC(c1ccco1)N1CCCC1)c1cccc(NS(=O)(=O)c2ccccc2)c1 (stereo not drawn)	3	90*	-4	-8	-27	-27
COc1cc(NC(=O)c2ccco2)c(C(=O)OCC(=O)c2c[nH]c3ccccc23)cc1OC	17	19	3	-2	62*	-12
O=C(NCc1ccccc1)[C@@H]1CCCN1C(=O)[C@H]1CCCN1C(=O)c1ccccc1F	2	.	.	.	-12	.
COc1ccc(OC)c(S(=O)(=O)N2CCN(C34CC5CC(CC(C5)C3)C4)CC2)c1	18	48*	-5	-6	3	-20
Cc1ccc2nc(C(O)C(O)c3nc4ccc(C)cc4[nH]3)[nH]c2c1 (stereo not drawn)	38*	-4	0	3	-7	8
Cc1cc(-n2cccn2)ccc1CN1CCN(C2CCCC2)C(CCO)C1 (stereo not drawn)	0	100*	-5	-4	-7	-20
Cc1cnc(NC(=O)CSc2ncc(-c3ccccc3)n2Cc2ccco2)s1	58*	22	-5	21*	78*	-6
Cc1cc(C(=O)CCl)c(C)n1CCc1ccc(Cl)cc1	-1	33*	6	-3	8	-11
COc1ccc(NS(=O)(=O)c2cc(NC(=O)c3cncc(Br)c3)ccc2OC)cc1	23	18	-2	1	50*	-15
COc1ccc(OC)c(NC(=O)c2cccc(NC(=O)c3ccccc3C(=O)O)c2)c1	0	2	0	-3	-7	2
O=C(c1ccco1)N1CCN(S(=O)(=O)c2c(Cl)cccc2Cl)CC1	4	-16	1	-8	5	11
COCCCNC(=O)C[C@H]1C[C@@]2(C(=O)OC)C(=C[C@H](C3CCCC3)O[C@@H]2C)N(Cc2ccccc2)C1=O	0	.	.	.	-30	.
Cc1ccc(-c2csc3ncnc(N4CCN(C(=O)c5ccccc5)CC4)c23)cc1	12	10	0	-1	50*	-2
COc1cccc(CN(C)C(=O)c2ccc(OCC(=O)Nc3cccc(C(F)(F)F)c3)c(OC)c2)c1	9	40*	-10	1	67*	-12
CCN(CC)c1ccc2cc(-c3nc4ccccc4[nH]3)c(=O)oc2c1	.	69*	0	279*	.	-38
COc1cc(/C=N/NC(=O)c2ccncc2)ccc1OC(=O)c1cccc(Br)c1	18	2	1	0	44	5
CCCCc1c(-c2ccccc2OC)ncn1Cc1cccc(F)c1F	3	.	.	.	14	.
Cc1ccc(S(=O)(=O)N2CCCCC2)cc1NC(=O)c1nn(C)c(=O)c2ccccc12	4	1	5	3	7	-2
CC(C)=CC(=O)NCC1CCN(C(=O)C(=O)c2cc3ccccc3o2)CC1	4	.	.	.	-3	.
CCc1ccc(NC(=O)C2(c3ccccc3)CC2(Cl)Cl)cc1 (stereo not drawn)	55*	18	-4	13	47	1
CCCCCCCC(=O)NNC(=O)c1ccc([N+](=O)[O-])cc1	-1	-5	0	-6	-11	6
CCN1C(=O)CC(C(=O)Nc2ccc(F)cc2)SC1=Nc1ccc2c(c1)OCO2 (stereo not drawn)	17	12	2	-1	52*	-3
CCOc1cccc(CNCCO)c1OCc1ccc(Cl)cc1	8	0	-3	-6	12	9
SMILES	TAAR1 ag	CHRM1 antagonist	HTR2A ag	M1 ag	TAAR1 antagonist	CHRM1 PAM
O=C(Nc1ccccc1)c1ccccc1OCC(O)CN1C(=O)c2ccccc2S1(=O)=O (stereo not drawn)	25	50*	1	-2	65*	-14
Cc1ccc(Cn2c(SCCN3CCCCC3)nc3c2c(=O)n(C)c(=O)n3C)cc1	4	-20	0	-10	-7	-20
CC1(C)CC2CC(C)(CN2C(=O)COC(=O)c2cncc(Br)c2)C1 (stereo not drawn)	3	-4	6	-6	-20	5
Cc1ccc(/C=C/c2onc(C)c2S(=O)(=O)N2CCC(C(=O)N3CCCCC3)CC2)cc1	-1	-17	1	-4	3	12
COc1ccc(NC2c3ccccc3C(=O)N2Cc2ccco2)cc1OC (stereo not drawn)	-1	-4	4	-4	-17	2
CCOC(=O)/C(N=Nc1ccc2c(c1)OCO2)=C(\C)O	6	3	0	-2	-1	3
CN1CCC(N(C)CC(=O)Nc2ccc3c(c2)OC(F)(F)O3)CC1	1	72*	-5	-7	-18	-23
CC(C)(C)S(=O)N1Cc2cc(C(=O)NCC(F)(F)F)nc(-c3cccc(-c4cccc(F)c4)c3)c2[C@H]1CCO (stereo partly drawn)	10	28	-5	-1	62*	-11
COc1ccc(N2CCN(C(=O)CSc3nnc4n3C(C)(C)Cc3ccccc3-4)CC2)cc1	7	-9	3	-5	-11	6
Cc1cc[n+](C(C)C(=O)c2ccc(-c3ccccc3)cc2)cc1 (stereo not drawn)	2	58*	-9	-7	5	-20
CN(CC(=O)Nc1ccc(F)cc1)CC(=O)NC1CCCCC1	2	-7	-3	-2	-19	4
COCCn1c(Cc2cccn2C)nnc1SCC(=O)NCc1ccc2c(c1)OCO2	2	-2	9	-7	-3	8
CN(C)c1ccc(/C=C/C(=O)c2cccnc2)cc1	32	28	11	60*	9	-18
NC(=O)CCN1CCN(CCOC2Cc3cc(Cl)ccc3Sc3ccccc32)CC1 (stereo not drawn)	6	-2	3	-11	3	-8
O=C(Nc1csc([N+](=O)[O-])c1)Nc1ccccc1Cl	10	41*	-2	2	23	-16
COc1ccc(NC(=O)CN(C)CC(=O)Nc2sc3c(c2C#N)CCC3)cc1	10	34*	-2	1	-28	-5
Cc1c(Cl)cccc1NC(=O)c1ccccc1-c1ccccc1C(=O)O	4	-9	2	-2	-10	8
O=[N+]([O-])c1ccccc1NS(=O)(=O)c1ccccc1	1	16	-5	-3	11	-4
Cc1cccc(C)c1N1CCN(C(=O)Cn2cncn2)CC1	12	-9	0	8	-15	11
O=C(NNC(=O)c1cc2cc(Br)ccc2oc1=O)c1ccc(O)cc1	38*	3	2	-5	-17	12
